Measurements reported in paper PMC5346463 (Anticancer research, 2014).
In brackets after ≈: the same amount, converted by molar mass.

What was measured:
[1] = tested on: HIF-1α; assay: Western blot of HIF-1α protein expression in MDA-MB-231 cells; format: cell-based; details: hypoxic conditions (1% oxygen)
[2] = tested on: PHD3; assay: Quantitative real-time PCR, PHD3 mRNA in MDA-MB-231 cells; format: cell-based; details: 10 μM, 8 h, normalized to Cyclophilin A, n=3
Outline: (§1)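 MDA-MB-231 cells seeded at 3.5×10^5/well in six-well plates overnight. Treated 8 h with 10 μM test compound in medium under hypoxia (1% O2) or normoxia; controls got medium with […] DMSO. Total RNA isolated and reverse-transcribed. SYBR Green qPCR run with 40 ng cDNA/well, normalised to Cyclophilin A, n=3.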

[3] = tested on: HIF1A; assay: Quantitative real-time PCR, HIF1A mRNA in MDA-MB-231 cells; format: cell-based; details: 10 μM, 8 h, normalized to Cyclophilin A, n=3
Outline: as §1

[4] = tested on: VEGF; assay: Quantitative real-time PCR, VEGF mRNA in MDA-MB-231 cells; format: cell-based; details: 10 μM, 8 h, normalized to Cyclophilin A, n=3
Outline: as §1

[5] = Aqueous solubility, miniaturized shake-flask with LC-MS/MS; format: physicochemical; details: for Solubility: room temperature
Outline: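 Test compound (1.0 mg) shaken in 1 mL water or pH 7.0 phosphate buffer for 24 h at 450 rpm, room temperature. Suspension spun at 10,000 RPM for 15 min. Supernatant quantified by ESI LC-MS/MS on a PFP column using a 0.1% formic acid/MeOH gradient at 0.4 mL/min.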

[6] = Cytotoxicity, sulforhodamine B; format: cell-based; details: human, MDA-MB-231 cells
Outline: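 MDA-MB-231 cells (DMEM high glucose, 10% FBS, antibiotic/antimycotic) plated at 5,000 cells/well and left to adhere overnight at normoxia. Pre-incubated 1 h with titrated test compound, then cultured at normoxia (21% O2, 5% CO2) or hypoxia (1% O2, 5% CO2). SRB stain after 96 h, OD read at 540 nm. IC50 given as mean±SEM, n=3.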

## OCc1ccc(-c2nn(Cc3ccccc3)c3ccccc23)o1 [YC-1, 3-(5′-hydroxymethyl-2′-furyl)-1-benzyl indazole]
[1]
  HIF-1α protein accumulation under hypoxic stress (western blot): not inhibited
[2]; hypoxia (1% oxygen)
  PHD3 mRNA level (qPCR): insignificant
[2]; normoxia
  PHD3 mRNA level (qPCR): enhancement of PHD3 mRNA levels
[3]; hypoxia (1% oxygen)
  HIF1A expression (qPCR): remained repressed
[3]; normoxia
  HIF1A expression level (qPCR): significantly reduced
[4]; hypoxia (1% oxygen)
  VEGF expression (qPCR): remained repressed
[4]; normoxia
  VEGF expression level (qPCR): significantly reduced
[5]; Buffer pH 7.0, 24 h shaking
  Solubility: 0.94 µg/mL (≈ 3.09 µM)
[5]; Water, 24 h shaking
  Solubility: 1.241 µg/mL (≈ 4.08 µM)
[5]; buffer pH 7.0
  Aqueous solubility: 0.9 µg/mL
[5]; water
  Aqueous solubility: 1.2 µg/mL

## C[C@H]1O[C@@H](O[C@H]2[C@@H](O)C[C@H](O[C@H]3[C@@H](O)C[C@H](O[C@H]4CC[C@@]5(C)[C@H](CC[C@@H]6[C@@H]5C[C@@H](O)[C@]5(C)[C@@H](C7=CC(=O)OC7)CC[C@]65O)C4)O[C@@H]3C)O[C@@H]2C)C[C@H](O)[C@@H]1O [Digoxin]
[6]
  IC50 at 96 h: 250 ± 50 nM

## CC(=O)O[C@@]12CO[C@@H]1C[C@H](O)[C@@]1(C)C(=O)[C@H](O)C3=C(C)[C@@H](OC(=O)[C@H](O)[C@@H](NC(=O)OC(C)(C)C)c4ccccc4)C[C@@](O)([C@@H](OC(=O)c4ccccc4)[C@H]21)C3(C)C [Docetaxel]
[6]
  IC50 at 96 h: < 5 nM
